From ChEMBL document CHEMBL1137141, “Synthesis of new coumarin 3-(N-aryl) sulfonamides and their anticancer activity” (2004)

Key:
Type in all cases: functional
NCI-H157 = assay: Concentration required to inhibit growth of H157 cells by 50% after 96h of treatment; conditions: Homo sapiens, NCI-H157, 96 h
How it was run: (§1)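 Cells (1 × 10⁵) were plated in 6-well dishes. Test agents were added 24 h later at five concentrations over a 2-log span (1–100 µM) and left on continuously for 96 h. Viable cells were counted by trypan blue exclusion on a hemacytometer and expressed as a percentage of DMSO-treated wells. GI50 was read from dose–response curves of % cells versus concentration.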

K562 = assay: Concentration required to inhibit growth of K562 cells by 50% after 96h of treatment; conditions: Homo sapiens, K562, 96 h; how it was run: as §1
BT-20 = assay: Concentration required to inhibit growth of BT20 cells by 50% after 96h of treatment; conditions: Homo sapiens, BT-20, 96 h; how it was run: as §1
DU-145 = assay: Concentration required to inhibit growth of DU145 cells by 50% after 96h of treatment; conditions: Homo sapiens, DU-145, 96 h; how it was run: as §1
DLD-1 = assay: Concentration required to inhibit growth of DLD-1 cells by 50% after 96h of treatment; conditions: Homo sapiens, DLD-1, 96 h; how it was run: as §1

| SMILES | GI50 (NCI-H157) [µM] | GI50 (K562) [µM] | GI50 (BT-20) [µM] | GI50 (DU-145) [µM] | GI50 (DLD-1) [µM] |
| --- | --- | --- | --- | --- | --- |
| CCOc1cccc2cc(S(=O)(=O)Nc3ccc(F)c(N)c3)c(=O)oc12 | 72 | 42 | 54 | 48 | 80 |
| COc1ccc(NS(=O)(=O)c2cc3cc(Cl)ccc3oc2=O)cc1O | 76 | 51 | 65 | 42 | 82 |
| COc1ccc(NS(=O)(=O)c2cc3cc(Cl)ccc3oc2=O)cc1 | 28 | 23 | 27 | 22 | 32 |
| COc1ccc2oc(=O)c(S(=O)(=O)Nc3ccc(F)c(N)c3)cc2c1 | 78 | 44 | 68 | 56 | 92 |
| CCOc1cccc2cc(S(=O)(=O)Nc3ccc(OC)cc3)c(=O)oc12 | 74 | 48 | 52 | 57 | 78 |

The remaining lines, values ahead:

| GI50 (NCI-H157) [µM] | GI50 (K562) [µM] | GI50 (BT-20) [µM] | GI50 (DU-145) [µM] | GI50 (DLD-1) [µM] | SMILES |
| --- | --- | --- | --- | --- | --- |
| 18 | 14 | 16 | 15 | 20 | COc1ccc(NS(=O)(=O)c2cc3cccc(Br)c3oc2=O)cc1 |
| 32 | 27 | 18 | 25 | 38 | COc1ccc2oc(=O)c(S(=O)(=O)Nc3ccc(Br)cc3)cc2c1 |
| 15 | 16 | 12 | 12 | 14 | O=c1oc2c(Br)cccc2cc1S(=O)(=O)Nc1ccc(Br)cc1 |
| 74 | 58 | 64 | 52 | 85 | CCOc1cccc2cc(S(=O)(=O)Nc3ccc(Br)cc3)c(=O)oc12 |
| 16 | 11 | 17 | 14 | 18 | O=c1oc2c(Cl)cccc2cc1S(=O)(=O)Nc1ccc(Br)cc1 |
